PfGluPho inh – PfG6PD (Plasmodium falciparum) enzyme inhibition; PfGluPho enzyme, NADPH resazurin-diaphorase fluorescence; inhibition, % at 20 µM; 350,000 compounds, 0.78% hits; AID 504690;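 active = inhibition reaching at least a set limit at 20 µM in the primary screen, cut at about 59% in these data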;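 note: 0% = DMSO wells with substrate and 100% = DMSO wells lacking glucose-6-phosphate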
L major viab – reduces viability of Leishmania major promastigotes. 200,000 compounds, 9% hits. inhibition, % at 10 µM. resazurin fluorescence viability;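 note: promastigotes grown with compound for 44 hours at 28 °C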
Diaphorase act – diaphorase activation or chemical reduction counter-screen | Diaphorase/resazurin coupled assay, resorufin fluorescence, 16 min; stronger effect = higher value; 1 = vehicle wells, 0 = NADH-free wells | activation factor at 20 µM | 190,000 compounds, 0.005% hits | AID 1229;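 active = diaphorase activity raised at least twofold by the compound at 20 µM; inactive = activation factor below 2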
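Test system: Clostridium kluyveri diaphorase, purified enzyme; input: enzyme 0.07 U/mL final; buffer or medium: 50 mM HEPES pH 7.4 with 4.542 mM MgCl2, 0.005% Tween 20; also added: 0.114 mM NADH and 0.1 mM resazurin, final amounts; schedule: 16 min enzyme reaction, ambient temperature; technique: fluorescence of resorufin, 544 nm excitation, 590 nm emission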
Diaphorase inh – inhibits diaphorase or chemically oxidizes, flagging diaphorase assay artifacts | inhibition, % at 20 µM | AID 1217 | 190,000 compounds, 0.69% hits | diaphorase resazurin-to-resorufin fluorescence, NADH, 16 min; bacterial (C. kluyveri) enzyme, not human;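 active = primary screen inhibition at 20 µM above a set limit, cut at about 50% in these data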;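 note: plate controls were DMSO with full reaction for no effect and wells lacking NADH for full effect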
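Assay system: diaphorase enzyme from Clostridium kluyveri; Input: enzyme working solution with 0.14 U/mL diaphorase; Timing: 16 min at room temperature; Technique: resorufin fluorescence, excitation 544 nm, emission 590 nm; Benchmarks: positive control minus NADH, DMSO neutral control.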
G6PDH counter – inhibits Leuconostoc G6PDH, flagging false hits in G6PDH-based assays | Purified L. mesenteroides G6PDH, diaphorase/resazurin coupled fluorescence, 45 min | inhibition, % at 5 µM | 200,000 compounds, 0.12% hits
Redox H2O2 prof – compounds producing H2O2 with reducing agent – biochemical, NIH compound library profiling, artefact control for MLSCN library redox annotation, primary screen; DTT-dependent redox cycling H2O2, phenol red/HRP absorbance; 100% = 100 µM peroxide control, 0% = buffer; activation, % at 10 µM; 200,000 compounds, 0.03% hits;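 active = activation of at least 50% relative to the plate's high and low controls in the primary single-dose screen; inactive = activation below 50%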;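 note: compound incubated with DTT at 0.8 mM final as the reducing agent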
The depositor's hits bear a star. Only a selection was taken, and hits are over-represented in it overall. Cut-off read from the data, not from the text of the source, unless noted: active = inhibition above about 50%; inactive = the rest.

For COc1ccc(-n2c(COc3ccccc3)nnc2SCc2ccc(C#N)cc2)cc1 the results were PfGluPho inh -3, L major viab 100*, Diaphorase act 0.8, Diaphorase inh 21, G6PDH counter -12 and Redox H2O2 prof 0.
`Cc1ccc(C(C)C)c(OCC(O)CN2CCOCC2)c1` (stereo not given) gave PfGluPho inh 0, L major viab 88*, Diaphorase act 0.9, Diaphorase inh 10, G6PDH counter 2 and Redox H2O2 prof 2.
`Cc1ccc(NC(=O)Cc2nc(CCl)cs2)cc1` gave PfGluPho inh -1, L major viab 68*, Diaphorase act 0.9, Diaphorase inh 14 and G6PDH counter -2.
Screening Cc1cc(C)c(OCCN(C)C)c(Cl)c1 returned PfGluPho inh -3, L major viab 1, Diaphorase act 0.9, Diaphorase inh 10, G6PDH counter -4 and Redox H2O2 prof 7.
For CCN1CCN(CC(O)COc2cccc(OC)c2)CC1 (stereo not given) the results were PfGluPho inh -14, L major viab 2, Diaphorase act 0.9, Diaphorase inh 9, G6PDH counter 5 and Redox H2O2 prof 3.
`COC(=O)C1=C(C)N(c2ccc(C)c(C)c2)/C(=C/c2ccc(O)cc2)C1=O` gave PfGluPho inh -8, L major viab 99*, Diaphorase act 0.9, Diaphorase inh 10, G6PDH counter -1 and Redox H2O2 prof 1.
Screening O=C(N/N=C/c1cccc(OC(=O)c2ccc3c(c2)OCO3)c1)c1cncc(Br)c1 returned PfGluPho inh -3, L major viab -4, Diaphorase act 0.9, Diaphorase inh 9, G6PDH counter -12 and Redox H2O2 prof 0.
Screening O=C(Nc1ccc2snnc2c1)Nc1cccc2ccccc12 returned PfGluPho inh 28, L major viab 100*, Diaphorase act 0.8, Diaphorase inh 21, G6PDH counter 4 and Redox H2O2 prof 0.
CC(Oc1ncnc2ccccc12)C(=O)Nc1cccc(S(=O)(=O)N2CCOCC2)c1 (stereo not given) was read as PfGluPho inh 9, L major viab 78*, Diaphorase act 1, Diaphorase inh 0, G6PDH counter 0 and Redox H2O2 prof 0.
Screening CC(C)CN(CC(C)C)C(=O)C12CCC(C)(C(=O)O1)C2(C)C (stereo not given) returned PfGluPho inh -3, L major viab -3, Diaphorase act 1, Diaphorase inh -1, G6PDH counter 5 and Redox H2O2 prof 2.
`Cc1ccc(-c2nnc(Nc3ccc4c(c3)OCO4)c3ccccc23)cc1S(=O)(=O)NCCO` gave PfGluPho inh 39, L major viab 77*, Diaphorase act 0.9, Diaphorase inh 11, G6PDH counter 2 and Redox H2O2 prof -1.
Screening Cc1cc(Cl)c(OCCOCCN2CCC(C)CC2)c(Br)c1 returned PfGluPho inh 6, L major viab 99*, Diaphorase act 0.9, Diaphorase inh 12, G6PDH counter 2 and Redox H2O2 prof 0.
CCN(CC)S(=O)(=O)c1cccc(C(=O)N[C@H](C(=O)NCc2ccc(Cl)cc2)C(C)C)c1 was read as PfGluPho inh 8, L major viab 10, Diaphorase act 0.8, Diaphorase inh 22, G6PDH counter 4 and Redox H2O2 prof 0.
COc1ccc(CNC(=O)/C=C/c2ccco2)cc1OC was read as PfGluPho inh 30, L major viab 0, Diaphorase act 1, Diaphorase inh 4, G6PDH counter 12 and Redox H2O2 prof -1.
`O=C(N/N=C/c1ccccc1Cl)c1nc2ccc([N+](=O)[O-])cc2c(=O)[nH]1` gave PfGluPho inh -3, L major viab 0, Diaphorase act 0.4, Diaphorase inh 58*, G6PDH counter 2 and Redox H2O2 prof -1.
`COc1ccc(-c2cc(-c3ccccc3)nc(NN)n2)cc1OC` gave PfGluPho inh 0.
Screening COc1ccccc1N1C(=O)N(CC(=O)C(C)(C)C)c2ccccc2S1(=O)=O returned PfGluPho inh 1.
Screening CC(=O)c1cc2c(cc1N/C(=N/S(=O)(=O)c1ccc(C)cc1)c1ccc(Cl)cc1)OCO2 returned PfGluPho inh -16, L major viab 35, Diaphorase act 1, Diaphorase inh 3, G6PDH counter -3 and Redox H2O2 prof 0.
For COc1ccc(N2CCN(C(=O)COc3ncnc4ccccc34)CC2)cc1 the results were PfGluPho inh 1, L major viab 0, Diaphorase act 0.9, Diaphorase inh 10, G6PDH counter 8 and Redox H2O2 prof -2.

From PubChem BioAssay
